Measurements collected from several papers.
Lines come from different studies, so protocols differ.
ADRB1: Beta-1 adrenergic receptor (ADRB1, Homo sapiens, UniProt P08588)
HDAC9: Histone deacetylase 9 (HDAC9, Homo sapiens, UniProt Q9UKV0)
PKN1: Serine/threonine-protein kinase N1 (PKN1, Homo sapiens, UniProt Q16512)

target	effect on	action	technique	tested at	endpoint	result	SMILES
Pancreatic alpha-amylase (Homo sapiens, UniProt P04746)	enzyme activity	inhibitor	–	200 µg/mL	inhibition	97.5%	C[C@H]1O[C@H](O[C@H]2[C@H](O)[C@@H](O)[C@@H](O[C@H]3[C@H](O)[C@@H](O)C(O)O[C@@H]3CO)O[C@@H]2CO)[C@H](O)[C@@H](O)[C@@H]1N[C@H]1C=C(CO)[C@@H](O)[C@H](O)[C@H]1O (some centres unmarked)
ADRB1	ligand displacement	–	radioligand	10 µM	inhibition	2%	O=C(O)CNc1cccc(CN(Cc2ccc(-n3cccn3)cc2)S(=O)(=O)c2cccnc2)n1
NAD-dependent protein deacylase sirtuin-5, mitochondrial (SIRT5, Homo sapiens, UniProt Q9NXA8)	enzyme activity	inhibitor	–	–	KI (inactivation)	4 µM	N=c1c[n+](N2CCOCC2)[n-]o1
Cyclin-dependent kinase 18, with cyclin Y (CDK18, Homo sapiens, UniProt Q07002)	enzyme activity	inhibitor	radiometric	1 µM	remaining activity	99%	CNc1ncc2c(/C=C/C(=O)N3CCC(OC)CC3)nn(Cc3cccc(C(F)(F)F)c3)c2n1
HDAC9	enzyme activity	inhibitor	fluorescence	10 µM	inhibition	13%	O=C(/C=C/c1cccc(OS(=O)(=O)Oc2ccc(C(F)(F)F)cc2)c1)NO
PKN1	enzyme activity	inhibitor	–	1 µM	remaining activity	102%	COc1cc(-c2cncc3c2CN(C)Cc2cc(N4CCNCC4)ccc2-3)cc(OC)c1OC
PKN1	binding	–	competition with immobilised ligand	1 µM	remaining binding	100%	C=CC(=O)N1CCC(COCC(=O)N2CCN(c3nc(-c4cnc(N)nc4C(F)F)nc(N4CCOC[C@@H]4C)n3)CC2)CC1
HDAC9	enzyme activity	inhibitor	fluorescence	10 µM	inhibition	33%	O=C(NO)c1cc(F)cc(OS(=O)(=O)Oc2ccccc2)c1
NUAK family SNF1-like kinase 2 (NUAK2, Homo sapiens, UniProt Q9H093)	binding	–	competition with immobilised ligand	10 µM	remaining binding	70%	Cc1cc([C@@H](C)Nc2ccccc2C(=O)O)c2nc(N3CCC(F)(F)CC3)c(C#N)c(=O)n2c1
HDAC9	enzyme activity	inhibitor	fluorescence	10 µM	inhibition	49%	O=C(NO)c1cncc(OS(=O)(=O)Oc2ccc(-n3ccnc3)cc2)c1
ADRB1	ligand displacement	–	radioligand	10 µM	inhibition	0%	CC(C)OC(=O)CNc1cccc(CN(Cc2ccc(-n3cccn3)cc2)S(=O)(=O)c2cccnc2)n1
